Measurements pooled from the literature.
Compare with care: the assays were run in different laboratories.
KIT A829P: Mast/stem cell growth factor receptor Kit (KIT, Homo sapiens, UniProt P10721, A829P)
KIT L576P: Mast/stem cell growth factor receptor Kit (KIT, Homo sapiens, UniProt P10721, L576P)
KIT T670I/V559D: Mast/stem cell growth factor receptor Kit (KIT, Homo sapiens, UniProt P10721, T670I/V559D)
KIT: Mast/stem cell growth factor receptor Kit (KIT, Homo sapiens, UniProt P10721)
KIT V559D: Mast/stem cell growth factor receptor Kit (KIT, Homo sapiens, UniProt P10721, V559D)
KIT D816H: Mast/stem cell growth factor receptor Kit (KIT, Homo sapiens, UniProt P10721, D816H)
KIT autoinhibited: Mast/stem cell growth factor receptor Kit, autoinhibited (KIT, Homo sapiens, UniProt P10721)
KIT V559D/V654A: Mast/stem cell growth factor receptor Kit (KIT, Homo sapiens, UniProt P10721, V559D/V654A)
KIT D816V: Mast/stem cell growth factor receptor Kit (KIT, Homo sapiens, UniProt P10721, D816V)

target	observed	method	concentration	remaining binding [%]	Structure (SMILES)
KIT A829P	binding	competition with immobilised ligand	1 µM	68	COc1cnc(Nc2cccc(S(N)(=O)=O)c2)nc1N1CCN(c2ccccc2)C(=O)C1
KIT L576P	cell-free assay	competition with immobilised ligand	1 µM	100	Cc1cc(NC(=O)c2cccc(S(F)(F)(F)(F)F)c2)cc(-n2ccn3nc(-c4cccnc4)cc23)c1
KIT T670I/V559D	binding	competition with immobilised ligand	10 µM	100	N#Cc1ccccc1CSc1nnc2c(n1)[nH]c1ccccc12
KIT	cell-free assay	competition with immobilised ligand	10 µM	97	CC(C)(C)c1ccc(-c2nc(CBr)nn2-c2cccc(O)c2)cc1
KIT V559D	binding	–	1 µM	100	CC1CCCN1c1nccc(-c2cnn3ncccc23)n1 (stereo not shown)
KIT V559D	binding	competition with immobilised ligand	1 µM	0.4	CCN1CCN(Cc2ccc(C(=O)Nc3ccc(C)c(Oc4ccc5c(c4)CC(=O)N5)c3)cc2C(F)(F)F)CC1
KIT L576P	binding	competition with immobilised ligand	1 µM	100	O=C(NCC1CCOCC1)c1n[nH]cc1NC(=O)c1c(F)cccc1F
KIT A829P	binding	competition with immobilised ligand	10 µM	27	c1cncc(-c2cccc(Nc3nccc(NC4CCCCC4)n3)c2)c1
KIT D816H	cell-free assay	competition with immobilised ligand	5 µM	100	COc1ncc2cc3ccccc3nc2c1C#N
KIT D816H	cell-free assay	competition with immobilised ligand	1 µM	100	Cc1c(NC(=O)c2cc(C(N)=O)nc3cc(F)ccc23)c(C(F)(F)F)nn1Cc1ccc(C(C)(C)C)cc1
KIT autoinhibited	binding	–	1 µM	100	CN(c1nccc(-c2cnn3ncccc23)n1)C1CC1
KIT A829P	cell-free assay	competition with immobilised ligand	1 µM	100	CC(C)(O)c1cncc(-c2nc3ccc(F)cc3n2C2CC2)c1
KIT V559D	binding	competition with immobilised ligand	0.1 µM	32	C[C@@H](c1ccc(-n2cnc3c(N)ncnc32)cc1)N1CCc2nn(C)c(Cc3ccccc3)c2C1=O
KIT L576P	cell-free assay	competition with immobilised ligand	1 µM	100	COc1cc(-c2cn(C3CCc4c(F)cccc4N(CC(F)(F)F)C3=O)nn2)ccc1-n1cnc(C)c1 (stereo not shown)
KIT	binding	competition with immobilised ligand	1 µM	100	CNC(=O)[C@@H]1CC[C@@H](n2c(-c3ccc4cnccc4c3)nc3ccc(C(=O)NCc4cccc(C(N)=O)c4)cc32)C1
KIT T670I/V559D	binding	competition with immobilised ligand	1 µM	17	O=C(c1ccc(Nc2ncc(Cl)c(-c3cc4ccccc4s3)n2)cc1)N1CCC(N2CCCC2)CC1
KIT L576P	binding	competition with immobilised ligand	1 µM	80	COc1cnc(Nc2cccc(S(N)(=O)=O)c2)nc1N1CCN(c2ccccc2)CC1
KIT V559D/V654A	binding	competition with immobilised ligand	1 µM	56	O=C(NCCCN1CCOCC1)c1ccc(Nc2nccc(-c3cc4ccccc4s3)n2)cc1
KIT D816V	cell-free assay	competition with immobilised ligand	1 µM	81	Cc1nc(Cc2cccc(C(F)(F)F)c2)sc1-c1ccc(C(N)=O)nc1

target	observed	method	concentration	remaining binding [%]	Structure (SMILES)
KIT L576P	binding	competition with immobilised ligand	1 µM	53	C=CC(=O)N1CCC(C(=O)NCC(=O)N2CCN(c3nc(-c4cnc(N)nc4C(F)F)nc(N4CCOCC4)n3)CC2)CC1
KIT D816V	cell-free assay	competition with immobilised ligand	1 µM	100	O=C(Nc1cccnn1)N1CC(C/C=C/c2cncc(Oc3ccc(C(F)(F)F)cn3)n2)C1
KIT L576P	binding	–	10 µM	0.45	CN1CCN(c2ccc(Nc3nccc(-c4ccccc4)n3)cc2C(F)(F)F)CC1
KIT V559D/V654A	binding	competition with immobilised ligand	1 µM	9.3	O=C(c1ccc(Nc2ncc(Cl)c(-c3ccc(Cl)s3)n2)cc1)N1CCC(N2CCCC2)CC1
KIT V559D/V654A	binding	competition with immobilised ligand	1 µM	100	Nc1ncc2c(n1)-c1c([nH]c3ccc(C#CC4CC4)cc13)CCCC2
KIT A829P	binding	competition with immobilised ligand	1 µM	16	O=C(NCCCN1CCOCC1)c1ccc(Nc2ncc(Cl)c(-c3ccc(Cl)s3)n2)cc1
KIT D816H	binding	–	1 µM	77	CN(CCCC(F)(F)F)c1nccc(-c2cnn3ncccc23)n1
KIT V559D	binding	competition with immobilised ligand	1 µM	0.6	Cc1cnc(Nc2ccc(C(=O)N3CCC(N4CCCC4)CC3)cc2)nc1-c1cc2ccccc2s1
KIT autoinhibited	binding	–	1 µM	73	CN(C)c1ncc(F)c(-c2cnn3ncccc23)n1
KIT V559D	binding	competition with immobilised ligand	1 µM	100	O=C(Nc1c[nH]nc1C(=O)NC1CCNCC1)c1cc(F)cc(F)c1
KIT V559D/V654A	binding	–	1 µM	100	CN(C)c1nccc(-c2cnc3ncccn23)n1
KIT V559D/V654A	binding	–	10 µM	0	CN1CCN(c2ccc(Nc3nccc(-c4cccc([N+](=O)[O-])c4)n3)cc2C(F)(F)F)CC1
KIT V559D	binding	–	1 µM	100	N[C@@H]1CCN(c2nccc(-c3cnn4ncccc34)n2)C1
KIT autoinhibited	binding	competition with immobilised ligand	1 µM	66	O=C(c1ccc(Nc2nccc(-c3cc4ccccc4s3)n2)cc1)N1CCC(N2CCCC2)CC1
KIT V559D/V654A	cell-free assay	competition with immobilised ligand	1 µM	100	O=C(N1CCS(=O)(=O)CC1)N1C[C@H](c2ccc(OC(F)(F)F)cc2)C[C@H](c2nc(C3CC3)no2)C1
KIT D816V	binding	–	1 µM	100	Cc1cnn2ncc(-c3ccnc(N(C)C)n3)c2c1
KIT	cell-free assay	competition with immobilised ligand	1 µM	84	CCc1ccccc1C(=O)Nc1n[nH]c2c(C)c(F)c(C3C(C#N)=C(C)N(C)C(C)=C3C#N)cc12
KIT V559D/V654A	binding	–	1 µM	79	C[C@@H]1CCN(c2nccc(-c3cnn4ncccc34)n2)C1
